Compound activity deposited in PubChem by The Scripps Research Institute Molecular Screening Center.
Most compounds without a hit are left out; they make up all but 4.6% or so of the library.
OX1R antag-1: antagonists of human orexin 1 receptor | O43613 | CHO/OX1R cells, Fluo-8 calcium fluorescence, orexin A | inhibition, % at 5 µM | hit rate 0.43% among 330,000 | AID 434989;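 active means inhibition above its plate's threshold, mean inhibition of all tested compounds on the plate plus 3 SD, cut at about 37% in these data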
Target sequence (O43613 whole entry, looked up): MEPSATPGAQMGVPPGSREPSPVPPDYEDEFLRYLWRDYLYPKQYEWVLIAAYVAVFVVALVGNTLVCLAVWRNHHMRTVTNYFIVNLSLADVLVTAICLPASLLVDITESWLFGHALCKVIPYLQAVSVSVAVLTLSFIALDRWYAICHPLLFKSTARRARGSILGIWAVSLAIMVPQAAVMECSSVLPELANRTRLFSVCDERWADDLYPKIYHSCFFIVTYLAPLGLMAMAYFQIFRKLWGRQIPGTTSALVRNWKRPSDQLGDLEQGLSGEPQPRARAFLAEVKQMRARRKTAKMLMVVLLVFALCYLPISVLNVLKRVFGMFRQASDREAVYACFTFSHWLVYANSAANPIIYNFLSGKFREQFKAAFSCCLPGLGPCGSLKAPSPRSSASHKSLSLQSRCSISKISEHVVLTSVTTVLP
CHO parental Ca: counter-screen: ATP calcium response change in parental CHO cells. parental CHO-K1, ATP-induced calcium, Fluo-8 fluorescence. inhibition, % at 5.6 µM. hit rate 0.63% among 330,000. AID 463079;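 active means inhibition above that plate's mean sample inhibition plus 3 SD, cut at about 26% in these data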
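Material: Parental CHO cells | Reagent: ATP | Compound dosing: Single nominal dose of 5.6 µM per compound | Detection: Intracellular calcium via Fluo-8 no-wash fluorescent dye | Read-out: % inhibition of ATP-induced calcium mobilization | Benchmarks: Low control ATP plus DMSO, high control DMSO only | Replicates: Singlicate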
OX1R antag-2: OX1R (human) antagonism | O43613 | OX1R-expressing cells, FRET antagonist read-out | inhibition, % at 6.6 µM | hit rate 1.8% among 330,000 | AID 485270; in the data active means inhibition mostly above about 38%, no sharp cut-off; inactive means mostly below about 40%
GPR7 antag: blocks human GPR7 receptor signaling; GPR7-expressing cells, fluorescence antagonist assay; hit rate 1.1% among 290,000; inhibition, % at 4.4 µM; in the data active means inhibition above about 16%, passing the limit was not always enough;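 further: cells stimulated with the agonist NPW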
Target sequence (P48145 whole entry, looked up): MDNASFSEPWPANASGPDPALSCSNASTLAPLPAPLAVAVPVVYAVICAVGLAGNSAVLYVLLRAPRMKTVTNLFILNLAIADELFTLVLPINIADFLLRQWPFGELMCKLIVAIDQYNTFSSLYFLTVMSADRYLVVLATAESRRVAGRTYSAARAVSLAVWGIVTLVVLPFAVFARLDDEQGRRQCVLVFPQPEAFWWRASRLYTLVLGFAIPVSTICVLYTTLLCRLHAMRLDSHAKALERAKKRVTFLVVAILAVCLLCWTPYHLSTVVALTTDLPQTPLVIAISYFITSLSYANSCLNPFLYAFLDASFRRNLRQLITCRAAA
TAAR1 antag: human TAAR1 antagonism | Q96RJ0 | inhibition, % at 3 µM | AID 624466 | hit rate 1.5% among 360,000 | CHO RD-HGA16 TAAR1, Fluo-8 calcium fluorescence, antagonist;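 active means inhibition above a per-plate cutoff, the mean inhibition of test compounds on that plate plus 3 SD, cut at about 49% in these data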
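Test system: CHO RD-HGA16 cells bearing hTAAR1 | Reagent: β-PEA, EC80 | Compound dosing: 3 µM, single point | Schedule: Dye loading 75 min at 37 °C, then 30 min room temperature | Signal: Calcium fluorescence with Fluo-8 | Evaluation: Percent inhibition of PEA-evoked calcium signal, max/basal emission ratio | Control set: DMSO-only wells and EC80 β-PEA-stimulated wells | Repeats: Singlicate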
TAAR1 agonist: human TAAR1 agonism; hit rate 0.99% among 360,000; activation, % at 3 µM; Q96RJ0; CHO RD-HGA16 TAAR1, Fluo-8 calcium fluorescence; vehicle wells 0%, saturating PEA agonist 100%;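 active means activation above the mean activation of all test compounds in the run plus 3 SD, cut at about 38% in these data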
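System: CHO RD-HGA16 cells carrying human TAAR1 plus Gα16; Incubation: 17-24 h seeding, 75 min 37 °C dye, 30 min RT; Measured by: Fluo-8 fluorescence, 5 s baseline then 140 s kinetic read; Control set: DMSO and PEA EC100; Replication: single well for each compound.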
GPR7 antag conf: human GPR7 antagonism, confirmation assay. shares compounds with GPR7 antag. GPR7-expressing cells, calcium fluorescence antagonist mode. inhibition, % at 4.4 µM. hit rate 52% among 2,400. AID 1952; in the data active means inhibition above about 24%;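 further: stimulated with the GPR7 agonist NPW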
MCHR1 antagonist: MCHR1 (human) antagonism in GPR7 counter-screen | shares compounds with GPR7 antag | MCHR1-expressing cells, fluorescence antagonist assay | inhibition, % at 4.4 µM | hit rate 62% among 2,400 | AID 2148; in the data active means inhibition above about 22%
Large screens that a line does not name were inactive (follow-up assays come after a bar, where shown).

CC(C)C(=O)Nc1ccc(C(=O)Nc2ccc(S(=O)(=O)N3CCOCC3)cc2)cc1	none (no result: TAAR1 antag, TAAR1 agonist)
CC1=C(C(=O)OCC(C)C)C23C(=O)c4ccccc4C2(O1)OC(N)=C3C#N (configuration not stated)	none
OC(CNC1Cc2ccccc2C1)COc1ccc(F)cc1 (configuration not stated)	GPR7 antag 21.9 | GPR7 antag conf inactive | MCHR1 antagonist inactive
O=C(Nc1ccccc1)Nc1ncc([N+](=O)[O-])s1	GPR7 antag 23.3 (no result: OX1R antag-1, CHO parental Ca, OX1R antag-2) | GPR7 antag conf inactive | MCHR1 antagonist 52.8
COc1ccc(C(=O)Nc2ccc(Cn3ccnc3)cc2)cc1OC	none
CCOC(=O)c1[nH]c(CN2CCN(c3ccc(OC)cc3)CC2)c(C(=O)OCC)c1C	GPR7 antag 25, TAAR1 agonist 51 | GPR7 antag conf inactive | MCHR1 antagonist 39
CCCCCCCCCCOC(=O)Cn1c(COc2cccc(C)c2)[n+](C)c2ccccc21	OX1R antag-1 74.9, CHO parental Ca 65.3, GPR7 antag 45.2, TAAR1 antag 65.1, TAAR1 agonist 41.6 | GPR7 antag conf 67.7 | MCHR1 antagonist 85.3
Nc1ccc2c(c1)Oc1ccccc1C=C2	none
COC(=O)[C@]12CCCCC=C1N(Cc1cccc3ccccc13)C(=O)[C@H](CC(=O)N1CCC(c3ccccc3)CC1)C2	none (no result: OX1R antag-1, CHO parental Ca, OX1R antag-2, GPR7 antag)
CC(=O)OC1CCC2(C)C(COc3ccc4ccc(=O)oc4c3)C(C)(O)CCC2C1(C)C (configuration not stated)	TAAR1 antag 55.6
O=c1c2ccccc2nc(/C=C/c2cccnc2)n1Cc1ccccc1	none (no result: OX1R antag-1, CHO parental Ca, OX1R antag-2)
CCN1CCN(CC(=O)Nc2ccc(Cl)c(Cl)c2)C(=O)C1=O	none
Cc1cccc(C(=O)N(CCc2ccccc2)Cc2ccccc2)c1[N+](=O)[O-]	GPR7 antag 24 | GPR7 antag conf 24 | MCHR1 antagonist 67
Cc1cccnc1NC(=O)CCNC(=O)c1ccc(Cl)cc1	none
Cc1cccc(OCCn2cc(/C=N/NC(=O)c3ccncc3)c3ccccc32)c1	none
CC(=O)c1cccc(NC(=O)c2ccc(-c3c(C)noc3C)c3ccoc23)c1	TAAR1 antag 64 (no result: OX1R antag-1, CHO parental Ca, OX1R antag-2, GPR7 antag)
COc1ccc(S(=O)(=O)N2CCNCC2)cc1	none
CCC(C)(C)NC(=O)C(c1ccc(OC)cc1)N(C(=O)CCC(=O)Nc1cc(C)on1)C(C)(C)C (configuration not stated)	none
CC1=C(C)/C(=N\OS(=O)(=O)c2ccc(C)cc2)C=CC1=O	OX1R antag-1 58, CHO parental Ca 68, OX1R antag-2 82, GPR7 antag 60, TAAR1 antag 52
CCOc1ccc(N(C(=O)c2snc(C(N)=O)c2N)C(CC)C(=O)NC2CCCC2)cc1 (configuration not stated)	none
COc1ccc(OC)c(NC(=O)CC2SC(=Nc3ccccc3)N(CCc3ccccn3)C2=O)c1 (configuration not stated)	none
CC(C)c1ccc(C(=O)OCC(=O)NC2CCCC2)cc1	none
COc1ccc(S(=O)(=O)N(C)CC(=O)NCCN2CCOCC2)cc1	none
CCc1ccc2nc(N(CCCN(C)C)C(=O)c3ccc(S(=O)(=O)N(C)C4CCCCC4)cc3)sc2c1	GPR7 antag 36, TAAR1 antag 51, TAAR1 agonist 39 | GPR7 antag conf 56 | MCHR1 antagonist 54
O=C(O)c1ccccc1NC(=O)C1CCCO1 (configuration not stated)	none
CC1(C)CC(=O)C(C=NCCCO)=C(O)C1	GPR7 antag 27.0 | GPR7 antag conf inactive | MCHR1 antagonist inactive
CC1=C(C(=O)OCC(C)C)[C@]23C(=O)c4ccccc4[C@@]2(O1)OC(N)=C3C#N	GPR7 antag 17
CC(=O)Nc1cc(C(=O)OCC(=O)c2ccc(Cl)cc2Cl)ccc1C	none
CC1CCCN(CC(O)CN2CCN(CC(O)CN3CCCC(C)C3)C(C)C2)C1 (configuration not stated)	none (no result: OX1R antag-1, CHO parental Ca, OX1R antag-2, GPR7 antag)
CCOC(=O)c1cc(-c2ccc(OC)cc2F)nc2c1c(C)nn2CCC#N	GPR7 antag 29 | GPR7 antag conf 33 | MCHR1 antagonist 23
N#Cc1nc(COc2ccccc2)oc1N1CCCCCC1	CHO parental Ca 54.1
CC(=O)c1ccc(N2CCN(S(=O)(=O)c3ccc4c5c3CC(=O)N5CC(C)S4)CC2)cc1 (configuration not stated)	GPR7 antag 25 (no result: TAAR1 antag, TAAR1 agonist) | GPR7 antag conf inactive | MCHR1 antagonist 41
COc1ccc([N+](=O)[O-])cc1C(=O)NCCOc1ccc(Cl)cc1	GPR7 antag 48.4 | GPR7 antag conf 41.8 | MCHR1 antagonist 46.5
CC(Nc1nc(N2CCCCC2)nc2ccccc12)c1ccccc1 (configuration not stated)	GPR7 antag 24.3 | GPR7 antag conf 30.3 | MCHR1 antagonist 56.9
COc1ccc(-c2ccc(=O)n(Cc3ccc([N+](=O)[O-])cc3)n2)cc1	GPR7 antag 36.2 | GPR7 antag conf 52.0 | MCHR1 antagonist 82.8
CCCCCCCCCCOC(=O)Cn1c(COc2ccccc2C)[n+](C)c2ccccc21	OX1R antag-1 53.1, CHO parental Ca 43.2, GPR7 antag 27.9 (no result: TAAR1 antag, TAAR1 agonist) | GPR7 antag conf 83.4 | MCHR1 antagonist 87.5
CCC(C)N1CC(C(=O)O)CC1=O (configuration not stated)	none
CCCCCCCCCCOC(=O)Cn1c(COc2ccc(Cl)cc2)[n+](C)c2ccccc21	CHO parental Ca 33.4, GPR7 antag 60.2, TAAR1 agonist 47.1 | GPR7 antag conf 66.4 | MCHR1 antagonist 70.5
Cc1ccc(Cl)cc1NC(=O)c1ccccc1OCC(=O)N1CCOCC1	none
COc1cc(Cl)ccc1OCc1cc(C(=O)N2C[C@H]3CC[C@H]2C3)no1	none
O=C(c1ccco1)N1CCN(c2ncnc3c2oc2ccccc23)CC1	OX1R antag-2 74
COc1ccc(CNS(=O)(=O)c2ccc(S(=O)(=O)NC3CC3)cc2)cc1	GPR7 antag 27 | GPR7 antag conf inactive | MCHR1 antagonist inactive
O=C(NN=Cc1ccc([N+](=O)[O-])cc1)c1ccncc1	none (no result: OX1R antag-1, CHO parental Ca, OX1R antag-2, GPR7 antag)
Cc1cccc(NCc2nc(SCC(N)=O)n[nH]2)c1	none
CC(=O)Nc1ccc(NC(=O)c2ccc(-c3c(C)noc3C)c3ccoc23)cc1	none (no result: OX1R antag-1, CHO parental Ca, OX1R antag-2, GPR7 antag)
O=C(NCC(c1ccco1)N1CCOCC1)c1ccccc1 (configuration not stated)	none (no result: GPR7 antag)
